As a reminder, the MIC is the smallest concentration in the dilution series that meets the test's criterion for growth inhibition. High values mean a less susceptible organism, low ones a more susceptible organism.

This assay concerns Mycobacterium tuberculosis. In words: Antitubercular activity against multi drug resistant Mycobacterium tuberculosis H37Rv after 5 days by microplate alamar blue assay. The class given is functional. The following applies: 120 h. In short, it runs like this:
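Middlebrook 7H9 broth with compounds serially diluted on the plate over ten concentrations from 0.2 to 100. Sealed plates incubated 5 days at 37°C, then a fresh 1:1 mix of Alamar Blue and 10% Tween 80 was added for a further 24 h. Blue wells were scored as no growth and pink wells as growth.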
On the technique in general: The colour change of resazurin is a common sign of viable cells or microbes.

≈ marks a conversion by molar mass, not a printed value.

Turning to `COc1ccc(/C=C/C(=O)c2ccc(-n3cccc3)cc2)cc1`, the minimum inhibitory concentration (MIC) stood at 12.5 µg/mL (≈ 41.2 µM). The value for `COc1cc(C2CC(c3cccc([N+](=O)[O-])c3)=NN2C(C)=O)cc(OC)c1OC` (centres undefined) was 12.5 µg/mL (≈ 31.3 µM); that for `CC(=O)Nc1ccc(O)c(C2CC(c3ccc(Cl)cc3)=NN2C(=O)c2ccncc2)c1` (centres undefined) was 3.12 µg/mL (≈ 7.17 µM). In turn, `COc1ccc(C2CC(c3ccc(-n4cccc4)cc3)=NN2C(C)=O)cc1OC` (centres undefined) displayed an MIC of 12.5 µg/mL (≈ 32.1 µM). `Clc1ccc(-c2cc(-c3ccc(-n4cccc4)cc3)on2)cc1` came in with an MIC of 50 µg/mL (≈ 156 µM).

`Clc1cccc(Cl)c1-c1cc(-c2ccc(-n3cccc3)cc2)on1`: 100 µg/mL (≈ 282 µM) was the least that counted as inhibitory (MIC). Compound `Cc1ccc(NC(=S)Nc2ccccc2-n2c(C)ccc2C)cc1` gave an MIC of 50 µg/mL (≈ 149 µM). Compared with the last compound, the MIC is about 2-fold lower. Compound `Brc1ccccc1-c1cc(-c2ccc(-n3cccc3)cc2)on1` displayed an MIC of 100 µg/mL (≈ 274 µM).

`Clc1cccc(-c2cc(-c3ccc(-n4cccc4)cc3)on2)c1Cl` registered an MIC of 25 µg/mL (≈ 70.4 µM). The value for `CC(=O)N1N=C(c2ccc(-n3cccc3)cc2)CC1c1ccc(Cl)cc1Cl` (centres undefined) was 25 µg/mL (≈ 62.8 µM); that for `O=C(/C=C/c1ccccc1Cl)c1ccc(-n2cccc2)cc1` was 25 µg/mL (≈ 81.2 µM); that for `Cc1ccc(C)n1-c1ccccc1NC(=S)Nc1ccc(Cl)c(Cl)c1` was 6.25 µg/mL (≈ 16 µM). `CC(=O)N1N=C(c2ccc(-n3cccc3)cc2)CC1c1ccc(Cl)cc1` (centres undefined) displayed an MIC of 25 µg/mL (≈ 68.7 µM). Against the preceding compound, the MIC is about 4-fold higher.

For the compound `Brc1cccc(-c2cc(-c3ccc(-n4cccc4)cc3)on2)c1`, the minimum inhibitory concentration (MIC) came to 50 µg/mL (≈ 137 µM). `Fc1ccc(-c2cc(-c3ccc(-n4cccc4)cc3)on2)cc1` had a minimum inhibitory concentration (MIC) of 12.5 µg/mL (≈ 41.1 µM). The value for `O=C(/C=C/c1ccccc1)c1ccc(-n2cccc2)cc1` was 50 µg/mL (≈ 183 µM); that for `O=C(/C=C/c1ccc(Cl)cc1Cl)c1ccc(-n2cccc2)cc1` was 25 µg/mL (≈ 73.1 µM). The value for `CC(=O)N1N=C(c2ccc(-n3cccc3)cc2)CC1c1ccccc1` (centres undefined) was 25 µg/mL (≈ 75.9 µM). The value for `Cc1ccc(C)n1-c1ccccc1NC(=S)Nc1ccccc1Br` was 50 µg/mL (≈ 125 µM). `Clc1ccc(-c2cc(-c3ccc(-n4cccc4)cc3)on2)c(Cl)c1` displayed a minimum inhibitory concentration (MIC) of 50 µg/mL (≈ 141 µM). The same measure for `Clc1ccccc1-c1cc(-c2ccc(-n3cccc3)cc2)on1`: 25 µg/mL (≈ 77.9 µM); for `CC(C)c1ccc(/C=C/C(=O)c2ccc(-n3cccc3)cc2)cc1`: 12.5 µg/mL (≈ 39.6 µM); for `Cc1ccc(C)n1-c1ccccc1NC(=S)Nc1ccc(F)cc1`: 1.6 µg/mL (≈ 4.71 µM). In the case of `COc1cccc(C2CC(c3ccc(-n4cccc4)cc3)=NN2C(C)=O)c1` (centres undefined), the lowest concentration to inhibit growth (MIC) was 6.25 µg/mL (≈ 17.4 µM).

`CC(=O)N1N=C(c2ccc(-n3cccc3)cc2)CC1c1ccccc1Br` (centres undefined) yielded an MIC of 100 µg/mL (≈ 245 µM). `CC(=O)N1N=C(c2ccc(-n3cccc3)cc2)CC1c1c(Cl)cccc1Cl` (centres undefined) had an MIC of 25 µg/mL (≈ 62.8 µM). Consider `O=C(/C=C/c1ccccc1O)c1ccc(-n2cccc2)cc1`, for which it took 25 µg/mL (≈ 86.4 µM) to inhibit growth (MIC).

In the case of `Cc1ccc(C)n1-c1ccccc1NC(=S)Nc1ccccc1`, the MIC is 50 µg/mL (≈ 156 µM). The same measure for `NC(=S)N1N=C(C/N=N/NC(=O)c2cccnc2)CC1c1ccccc1` (centres undefined): 1.25 µg/mL (≈ 3.4 µM). The value for `O=C(/C=C/c1cccc(Cl)c1Cl)c1ccc(-n2cccc2)cc1` was 25 µg/mL (≈ 73.1 µM); that for `c1coc(-c2cc(-c3ccc(-n4cccc4)cc3)on2)c1` was 25 µg/mL (≈ 90.5 µM). The value for `CC(=O)N1N=C(c2ccc(-n3cccc3)cc2)CC1c1ccco1` (centres undefined) was 25 µg/mL (≈ 78.3 µM). In turn, `O=C(/C=C/c1cccc(Oc2ccccc2)c1)c1ccc(-n2cccc2)cc1` displayed an MIC of 25 µg/mL (≈ 68.4 µM).

With `Cc1ccc(C)n1-c1ccccc1NC(=S)Nc1ccc(Cl)cc1`, inhibition of growth (MIC) required 50 µg/mL (≈ 140 µM). This MIC lies about 2-fold higher than the previous one.

`CC(=O)N1N=C(c2ccc(-n3cccc3)cc2)CC1c1ccccc1Cl` (centres undefined) displayed an MIC of 25 µg/mL (≈ 68.7 µM). The value for `COc1ccc(-c2cc(-c3ccc(-n4cccc4)cc3)on2)cc1OC` was 12.5 µg/mL (≈ 36.1 µM). The value for `c1ccc(-c2cc(-c3ccc(-n4cccc4)cc3)on2)cc1` was 100 µg/mL (≈ 349 µM); that for `Cc1ccc(-c2cc(-c3ccc(-n4cccc4)cc3)on2)cc1` was 12.5 µg/mL (≈ 41.6 µM); that for `COc1ccc(C2CC(c3ccc(-n4cccc4)cc3)=NN2C(C)=O)c(OC)c1` (centres undefined) was 6.25 µg/mL (≈ 16 µM).

The compound `Cc1ccc(C)n1-c1ccccc1NC(=S)Nc1ccc([N+](=O)[O-])cc1` came in with an MIC of 50 µg/mL (≈ 136 µM). As for `O=C(/C=C/c1c(Cl)cccc1Cl)c1ccc(-n2cccc2)cc1`, the MIC is 25 µg/mL (≈ 73.1 µM). Against the preceding compound, the MIC is about 2-fold lower.

`O=C(/C=C/c1cccc(Br)c1)c1ccc(-n2cccc2)cc1` yielded an MIC of 100 µg/mL (≈ 284 µM).

Compound `CC(=O)N1N=C(c2ccc(-n3cccc3)cc2)CC1c1cccc(Cl)c1Cl` (centres undefined) showed a minimal inhibitory concentration (MIC) of 25 µg/mL (≈ 62.8 µM). As for `O=C(/C=C/c1ccccc1Br)c1ccc(-n2cccc2)cc1`, the MIC turned out to be 50 µg/mL (≈ 142 µM).

`CC(=O)N1N=C(c2ccc(-n3cccc3)cc2)CC1c1ccc(F)cc1` (centres undefined) gave an MIC of 12.5 µg/mL (≈ 36 µM). The same measure for `O=C(/C=C/c1ccco1)c1ccc(-n2cccc2)cc1`: 50 µg/mL (≈ 190 µM); for `COc1cccc(/C=C/C(=O)c2ccc(-n3cccc3)cc2)c1`: 25 µg/mL (≈ 82.4 µM); for `Cc1ccc(C)n1-c1ccccc1NC(=S)Nc1cccc(Cl)c1`: 50 µg/mL (≈ 140 µM). The value for `O=C(/C=C/c1ccc(F)cc1)c1ccc(-n2cccc2)cc1` was 12.5 µg/mL (≈ 42.9 µM); that for `CC(=O)N1N=C(c2ccc(-n3cccc3)cc2)CC1c1cccc(Br)c1` (centres undefined) was 50 µg/mL (≈ 122 µM).

`CC(=O)N1N=C(c2ccc(-n3cccc3)cc2)CC1c1ccc(C)cc1` (centres undefined) returned an MIC of 6.25 µg/mL (≈ 18.2 µM). This MIC is about 8-fold lower than that of the compound before. As for `Cc1ccc(C)n1-c1ccccc1NC(=S)Nc1cccc(Br)c1`, the MIC stood at 50 µg/mL (≈ 125 µM). The compound `c1ccc(Oc2cccc(-c3cc(-c4ccc(-n5cccc5)cc4)on3)c2)cc1` came in with an MIC of 12.5 µg/mL (≈ 33 µM). This MIC is about 4-fold lower than that of the compound before. Compound `COc1ccc(/C=C/C(=O)c2ccc(-n3cccc3)cc2)cc1OC` yielded an MIC of 25 µg/mL (≈ 75 µM).

Compound `CC(=O)N1N=C(c2ccc(-n3cccc3)cc2)CC1c1cccc(Oc2ccccc2)c1` (centres undefined) returned an MIC of 12.5 µg/mL (≈ 29.7 µM).

`COc1ccccc1NC(=S)N1N=C(c2ccc(O)c(C)c2)CC1c1c(Cl)cccc1Cl` (centres undefined): the lowest concentration to inhibit growth (MIC) was 1.66 µg/mL (≈ 3.41 µM). Compared with the last compound, the MIC is about 7.5-fold lower. As to `O=C(/C=C/c1ccc(Cl)cc1)c1ccc(-n2cccc2)cc1`, inhibition of growth (MIC) required 50 µg/mL (≈ 162 µM).

The compound `CC[C@@H](CO)NCCN[C@@H](CC)CO` [ETHAMBUTOL] had an MIC of 0.5 µg/mL (≈ 2.45 µM). The same measure for `CO[C@H]1/C=C/O[C@@]2(C)Oc3c(C)c(O)c4c(O)c(c(/C=N/N5CCN(C)CC5)c(O)c4c3C2=O)NC(=O)/C(C)=C\C=C\[C@H](C)[C@H](O)[C@@H](C)[C@@H](O)[C@@H](C)[C@H](OC(C)=O)[C@@H]1C` [RIFAMPIN]: 0.4 µg/mL (≈ 0.486 µM).

These data come from ChEMBL document CHEMBL3745673, “Synthesis, antimycobacterial screening and ligand-based molecular docking studies on novel pyrrole derivatives bearing pyrazoline, isoxazole and phenyl thiourea moieties” (Eur J Med Chem, 2016).
